Activity calls are given as the source filed them. No cut-off for these calls is given here.
What was measured:
Mus musculus [1] = assay: The compound was tested in vivo for photosensitizing efficacy in DBA/2 Mice transplanted with SMT/F tumors and the activity is expressed as % response at ( 21-25 days) 24 hours post injection at 5.0 mg/kg concentration; format: functional, organism-based; parameters: dose 5 mg/kg
How it was run: (§1)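 Female DBA/2 HA-DD mice, 5-7 weeks old. A 1 mm SMT-F tumor piece from a donor was trocar-implanted subcutaneously in the axilla. At about 5 mm tumor diameter, sensitizer in 1% Tween 80/water was given iv; dose was based on extinction coefficient. At 3 or 24 h after injection, restrained mice had the tumor lit with 135 J/cm2 laser light at the in vivo long-wavelength maximum. Tumor response was followed to day 30; six mice/group.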

Mus musculus [2] = assay: The compound was tested in vivo for photosensitizing efficacy in DBA/2 Mice transplanted with SMT/F tumors and the activity is expressed as % response at ( 26-30 days) 24 hours post injection at 5.0 mg/kg concentration; format: functional, organism-based; parameters: dose 5 mg/kg; how it was run: as §1
Mus musculus [3] = assay: The compound was tested in vivo for photosensitizing efficacy in DBA/2 Mice transplanted with SMT/F tumors and the activity is expressed as % response at ( 6-10 days) 24 hours post injection at 5.0 mg/kg concentration; format: functional, organism-based; parameters: dose 5 mg/kg; how it was run: as §1
Mus musculus [4] = assay: The compound was tested in vivo for photosensitizing efficacy in DBA/2 Mice transplanted with SMT/F tumors and the activity is expressed as % response at (1-5 days) 24 hours post injection at 5.0 mg/kg concentration; format: functional, organism-based; parameters: dose 5 mg/kg; how it was run: as §1
Mus musculus [5] = assay: The compound was tested in vivo for photosensitizing efficacy in DBA/2 Mice transplanted with SMT/F tumors and the activity is expressed as % response at (11-15 days) 24 hours post injection at 5.0 mg/kg concentration; format: functional, organism-based; parameters: dose 5 mg/kg; how it was run: as §1
Mus musculus [6] = assay: The compound was tested in vivo for photosensitizing efficacy in DBA/2 Mice transplanted with SMT/F tumors and the activity is expressed as % response at (16-20 days) 24 hours post injection at 5.0 mg/kg concentration; format: functional, organism-based; parameters: dose 5 mg/kg; how it was run: as §1
Mus musculus [7] = assay: The compound was tested in vivo for photosensitizing efficacy in DBA/2 Mice at (1-5 days) 3 hours post injection at 5.0 mg/kg concentration; No response; format: functional, organism-based; parameters: dose 5 mg/kg; how it was run: as §1
Mus musculus [8] = assay: The compound was tested in vivo for photosensitizing efficacy in DBA/2 Mice transplanted with SMT/F tumors and the activity is expressed as % response (11-15 days) 3 hours post injection at 5.0 mg/kg concentration; No response; format: functional, organism-based; parameters: dose 5 mg/kg; how it was run: as §1
Mus musculus [9] = assay: The compound was tested in vivo for photosensitizing efficacy in DBA/2 Mice transplanted with SMT/F tumors and the activity is expressed as % response (16-20 days) 3 hours post injection at 5.0 mg/kg concentration; No response; format: functional, organism-based; parameters: dose 5 mg/kg; how it was run: as §1
Mus musculus [10] = assay: The compound was tested in vivo for photosensitizing efficacy in DBA/2 Mice transplanted with SMT/F tumors and the activity is expressed as % response (21-25 days) 3 hours post injection at 5.0 mg/kg concentration; No response; format: functional, organism-based; parameters: dose 5 mg/kg; how it was run: as §1
Mus musculus [11] = assay: The compound was tested in vivo for photosensitizing efficacy in DBA/2 Mice transplanted with SMT/F tumors and the activity is expressed as % response (26-30 days) 3 hours post injection at 5.0 mg/kg concentration; No response; format: functional, organism-based; parameters: dose 5 mg/kg; how it was run: as §1
Mus musculus [12] = assay: The compound was tested in vivo for photosensitizing efficacy in DBA/2 Mice transplanted with SMT/F tumors and the activity is expressed as % response (6-10 days) 3 hours post injection at 5.0 mg/kg concentration; No response; format: functional, organism-based; parameters: dose 5 mg/kg; how it was run: as §1
Albumin = Albumin (Homo sapiens, UniProt P02768); assay: Binding affinity against Human serum albumin(Site I).
Sequence of Albumin (P02768 whole entry): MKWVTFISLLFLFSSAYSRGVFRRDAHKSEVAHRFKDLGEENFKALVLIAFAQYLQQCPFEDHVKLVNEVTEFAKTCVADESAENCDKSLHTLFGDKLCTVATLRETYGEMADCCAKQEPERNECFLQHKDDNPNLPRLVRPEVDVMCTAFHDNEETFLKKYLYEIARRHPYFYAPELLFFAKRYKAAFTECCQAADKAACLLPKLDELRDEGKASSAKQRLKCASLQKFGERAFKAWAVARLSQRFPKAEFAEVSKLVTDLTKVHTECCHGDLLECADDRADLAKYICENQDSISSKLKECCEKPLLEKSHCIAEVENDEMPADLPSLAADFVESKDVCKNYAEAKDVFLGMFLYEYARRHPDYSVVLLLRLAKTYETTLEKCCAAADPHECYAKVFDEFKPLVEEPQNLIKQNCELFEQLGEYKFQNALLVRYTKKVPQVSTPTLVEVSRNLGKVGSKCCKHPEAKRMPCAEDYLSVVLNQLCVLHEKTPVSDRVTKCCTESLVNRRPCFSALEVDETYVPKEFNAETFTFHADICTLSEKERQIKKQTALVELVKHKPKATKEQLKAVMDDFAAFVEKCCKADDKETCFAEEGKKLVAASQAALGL
How it was run: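 Fluorometric titration: HSA and sensitizer fixed at 1 × 10^-6 mol/L. Site probe varied 4 × 10^-7 to 2 × 10^-6 mol/L: DNSA for site I, read at 472 nm; DP for site II, read at 476 nm; excitation 340 nm. Incubated 4 °C, pH 7.0, 4 h, dark. Bound probe taken from standard curves of free probe (water) and HSA-bound probe (2.5 × 10^-5 mol/L HSA).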

Molecule | Response (Mus musculus [1]) [%] | Response (Mus musculus [2]) [%] | Response (Mus musculus [3]) [%] | Response (Mus musculus [4]) [%] | Response (Mus musculus [5]) [%] | Response (Mus musculus [6]) [%] | Response (Mus musculus [7]) | Response (Mus musculus [8]) | Response (Mus musculus [9]) | Response (Mus musculus [10]) | Response (Mus musculus [11]) | Response (Mus musculus [12]) | Binding constant (Albumin)
PORFIMER SODIUM | 50 | 50 | 100 | 100 | 80 | 60 |  |  |  |  |  |  | 
CCc1c(C)c2[nH]c1cc1[nH]c(cc3nc4c(c5nc(c2C=O)[C@@H](C)[C@@H]5CCC(=O)OC)CCC4=C3C)C(O)(CC)C1(C)O (stereo partly drawn) |  |  |  |  |  |  | inactive | inactive | inactive | inactive | inactive | inactive | 500000 l M-1

Source: ChEMBL document CHEMBL1130127, “Synthesis, photophysical properties, in vivo photosensitizing efficacy, and human serum albumin binding properties of some novel bacteriochlorins” (J Med Chem, 1997)
